# TNAP act hi DEA: TNAP activators at high phosphate acceptor level, primary screen, biochemical, luminescence, uHTS. 200,000 tested, under 10 active. activation factor at 20 µM. AID 1136, 2008. purified TNAP, CDP-star luminescence, 1 M DEA, 30 min; stronger effect = higher value; 0 = EDTA background, 1 = DMSO-only activity. Alkaline phosphatase, tissue-nonspecific isozyme (Homo sapiens), P05186;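 active = activation factor at least 2 at 20 µM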
# Target sequence (P05186 whole entry, looked up): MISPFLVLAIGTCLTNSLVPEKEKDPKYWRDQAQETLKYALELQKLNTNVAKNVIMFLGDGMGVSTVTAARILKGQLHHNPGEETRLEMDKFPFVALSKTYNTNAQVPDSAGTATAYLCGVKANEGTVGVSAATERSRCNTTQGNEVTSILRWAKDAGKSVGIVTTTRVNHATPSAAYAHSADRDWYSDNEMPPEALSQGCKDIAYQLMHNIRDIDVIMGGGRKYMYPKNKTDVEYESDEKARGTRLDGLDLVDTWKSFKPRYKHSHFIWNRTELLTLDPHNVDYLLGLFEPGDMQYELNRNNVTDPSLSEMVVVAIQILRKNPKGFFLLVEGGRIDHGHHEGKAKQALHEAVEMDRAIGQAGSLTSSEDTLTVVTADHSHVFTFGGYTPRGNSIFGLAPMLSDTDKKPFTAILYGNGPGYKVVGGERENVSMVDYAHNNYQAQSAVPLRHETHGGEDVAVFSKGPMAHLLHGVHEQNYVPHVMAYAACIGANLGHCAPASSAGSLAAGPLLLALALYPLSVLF
#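 system = human TNAP | amount = enzyme diluted 1/800 final | reagent = 100 µM CDP-star substrate | signal = luminescent substrate turnover signal | dosing = one dose, 20 µM | benchmarks = EDTA negative control, DMSO positive control | measure = activation factor | timing = 30 min reaction, room temperature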
# PMI act hi M6P: human PMI activators, high substrate, primary screen, biochemical, fluorescence intensity, near-saturating mannose 6-phosphate. Mannose-6-phosphate isomerase (Homo sapiens), P34949. coupled PMI enzyme assay, resazurin fluorescence, 20 min; stronger effect = higher value; 1 = untreated enzyme, 0 = substrate-free blank. activation factor at 20 µM. 0.34% of 190,000 active. AID 1216, 2008;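 active = activation factor of 2 or more at 20 µM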
#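 test system = human PMI in coupled enzyme assay | medium = HEPES-buffered pH 7.4 with magnesium and detergent | also added = 1.0 mM mannose-6-phosphate substrate with 0.22 mM NADP+ | compound = 20 µM single dose | times = 20 min incubation at room temperature | measured by = resorufin fluorescence (Ex 544/Em 590 nm) from resazurin via diaphorase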
# TNAP inh no acc: human TNAP enzyme inhibitors, primary screen, biochemical, luminescent, no phosphate acceptor, uHTS. purified TNAP, CDP-star luminescence, 30 min. 0.26% of 200,000 active. inhibition, % at 20 µM;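 active = tissue-nonspecific alkaline phosphatase inhibition above about 50% at 20 µM in the single-dose screen, limit read from the data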;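 also: 0% = DMSO negative control and 100% = EDTA positive control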
# PMI act: activators of human PMI, primary screen, biochemical, fluorescence intensity, near-Km mannose 6-phosphate; Mannose-6-phosphate isomerase (Homo sapiens), P34949; purified human PMI, coupled resazurin fluorescence, 20 min; stronger effect = higher value; 1 = vehicle control, 0 substrate-free wells; activation factor at 20 µM; 0.005% of 190,000 active;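 active = activation factor of 2 or more at 20 µM, relative to plate controls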
# TNAP inh hi DEA: human TNAP enzyme inhibitors, primary screen, biochemical, luminescent, high phosphate acceptor level, uHTS; Alkaline phosphatase, tissue-nonspecific isozyme (Homo sapiens), P05186; purified TNAP, CDP-star luminescence, 1 M DEA; inhibition, % at 20 µM; 0.03% of 200,000 active; AID 1135, 2008;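 active = over 50% inhibition of tissue-nonspecific alkaline phosphatase at 20 µM in the single-dose screen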;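 also: plate controls were DMSO wells for no effect and EDTA-quenched wells as full inhibition for full effect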
# Active calls of the source: *; i = inactive; . = no result given. This is a sample that favours compounds with a hit; in the whole collection about 0.62% have one here.
SMILES,TNAP act hi DEA,PMI act hi M6P,TNAP inh no acc,PMI act,TNAP inh hi DEA
Cc1ccc(NC(=O)C(C)c2ccc([N+](=O)[O-])cc2)cc1Cl (centres undefined),1,0.8,-8.6,0.8,2.5
Cc1c(C(=O)O)cccc1-c1ccc(/C=N/Nc2ccc(Br)cc2)o1,1,2.2*,-7.1,1.6,-1.2
CCN(CC)c1ccc(NC(=O)Cn2c(C(C)NC(=O)c3ccc(C)cc3)nc3ccccc32)cc1 (centres undefined),2.3*,0.8,i,0.9,-133.6
CCn1c(C)nc2cc(C(=O)NNC(=O)Nc3cccc(Cl)c3)ccc21,1.1,1,-52.0,1,-8.1
Cc1c(NC(=O)CSc2n[nH]c(-c3ccccc3)n2)c(=O)n(-c2ccccc2)n1C,1,1,52.8*,1,3.4
Cc1ccc(/C=N/Nc2cccc3cccnc23)c(O)c1,1.1,2*,i,1.4,-5.8
COc1cc(-c2nc(S(=O)(=O)c3ccc(C)cc3)c(N(C)C)o2)cc(OC)c1OC,1,2*,-7.6,1.5,1.3
COc1ccc(C)cc1NC(=O)N1CCCc2ccccc21,1,0.9,-5.4,1,-2.8
CN(Cc1ccno1)Cc1cn(Cc2ccccc2)nc1-c1ccc2c(c1)OCO2,1,1,-9.2,1,-4.7
c1csc(-c2nn3c(Cn4nnc5ccccc54)nnc3s2)c1,1,0.9,62.4*,0.9,-4.3
CC(C)NC(=O)c1ccc(-n2c(=S)[nH]c3ccccc3c2=O)cc1,1,1,-13.2,1,-3.8
COc1ccc(C(=O)Nc2ccc(C3CC3(Cl)Cl)cc2)cc1 (centres undefined),1.1,1.1,-10.7,1.1,-8.9
C/C(=N\NC(=O)C(=O)N/N=C(\C)c1cccc(O)c1)c1cccc(O)c1,1,1,54.9*,1,-2.8
COc1ccccc1-c1nnc(NC(C)=O)s1,1,1.1,-5.0,1.1,4.1
CCC1CCC(NC(=O)Nc2cccc(OC)c2)CC1 (centres undefined),1,1,-25.0,1,-3.0
O=C(NC1CCCCC1)C1CC(O)CN1C(=O)OCc1ccccc1 (centres undefined),1,1,-3.7,1,-4.3
CC1CCC/C(=N\NC(=O)Nc2ccccc2)C1 (centres undefined),1,0.9,-20.1,0.9,-3.3
COc1ccc2c(c1)c(C(=O)N/N=C/c1ccc(O)c(O)c1)c(C)n2C,1,0.9,55.8*,0.6,0.9
CCN(CC)C(=O)c1ccc2nc3ccccc3nc2c1,1,2.2*,-7.3,1.6,-0.3
CC(C)CSC1=NSC2=NC(=O)/C(=C\c3coc4ccccc4c3=O)C(=N)N12,0.9,2*,12.8,1.6,5.6
CN(C)S(=O)(=O)Oc1cccc(C(=O)Nc2ccc([N+](=O)[O-])cc2)c1,1,1,-14.4,1,-3.6
CCN(CC)c1ccc(C(=O)O)cc1,0.9,1,-1.6,1,7.1
N#CC1=C(N)Oc2n[nH]c(-c3cccs3)c2C1C1C=CCCC1 (centres undefined),1,0.9,53.5*,1,-4.6
Oc1ccc(/C=N/NC(=S)N2CCOCC2)cc1,1,0.9,-43.4,0.9,-3.3
CC(C)(C)N1NC2(CCCCC2)NC1=S,1,2.1*,3.7,1.5,-1.7
O=C(CN1CCN(S(=O)(=O)c2ccc(F)cc2)CC1)c1ccc(O)c(O)c1,1,1.4,56.3*,1,1.8
CNC[C@H](O)c1ccc(O)c(O)c1,0.9,0.4,77.6*,0.4,9.0
Clc1ccc(-c2cn3cccnc3n2)cc1,1.1,1,-20.7,1,-12.8
Cc1cc(C)c2nc(SC3CCOC3=O)cc(C)c2c1 (centres undefined),1,2.5*,-7.4,1.5,-3.4
CC1CCCC2(C1)NC(=S)c1c(sc3c1CCCC3)N2 (centres undefined),1,0.6,-10.1,0.3,3.3
